Measured values pooled from the literature.
Each line is one published result; the experiments were not run side by side.
Cell line: A549
Observed: cell growth or viability

SMILES | assay | conditions | IC50
COc1ccc(-c2nn(-c3ccc(S(C)(=O)=O)cc3)cc2/C=N/N=c2\[nH]c(-c3ccc(Br)cc3)cs2)cc1 | MTT | 48 h | 14.3 µM
CCN(CC)CCCn1cccc1/C=N/NC(=O)Nc1cc2c(Nc3ccc(F)c(Cl)c3)ncnc2cc1O[C@H]1CCOC1 | MTT | 72 h | 2.36 µM
O=C(NC(=S)NC1CCCCC1)c1ccc2ccccc2c1 | – | 48 h | 5.72 µM
Cc1cc(C)n(-c2nc(NN=Cc3c[nH]c4ccccc34)nc(Nc3ccc(Br)cc3)n2)n1 | SRB | 72 h | 6.1 µM
COc1cccc2c1C(=O)c1c(O)c3c(c(O)c1C2=O)C[C@@](O)(C(=O)CO)C[C@@H]3O[C@H]1C[C@H](N)[C@H](O)[C@H](C)O1 | MTT | 48 h | 5.06 µM
Cc1ccc(-c2csc(Nc3ccc4c(O)ncnc4c3)n2)cc1 | MTT | – | 27 µM
CC(C)C[C@H](NC(=O)[C@H](Cc1ccccc1)NC(=O)c1cnccn1)B(O)O | ATP luminescence | – | 0.02 µM
O=C1NC(=NCc2cccs2)S/C1=C\c1ccc2ncccc2c1 | – | – | > 10 µM
O=c1[nH]cc(S(=O)(=O)Nc2cccc(-c3nnc(-c4cccc(Cl)c4)o3)c2)c(=O)[nH]1 | MTT | 24 h | 0.78 µM
COc1nc(OCc2cccc(-c3ccccc3)c2C)ccc1CNCCNC(C)=O | MTT | – | 4.6 µM
COc1cc([C@@H]2c3cc4c(cc3[C@@H](O[C@@H]3O[C@@H]5CO[C@@H](C)O[C@H]5[C@H](O)[C@H]3O)[C@H]3COC(=O)[C@H]23)OCO4)cc(OC)c1O | MTT | 72 h | 0.54 µM
CNC(=O)c1cc(Oc2ccc(NC(=O)Nc3ccc(Cl)c(C(F)(F)F)c3)cc2)ccn1 | MTT | 72 h | 2.12 µM
COc1cccc(/C=C2\SC(=S)N(CC(=O)Nc3ccccc3)C2=O)c1 | MTT | – | 32 µM
CCCCC[C@H](O)CC(=O)CCc1ccc(O)c(OC)c1 | SRB | – | 208 µM
COc1ccccc1/C=C/CNCC(O)COc1ccccc1 (stereo not drawn) | CCK-8 | 72 h | 17.4 µM
Cn1c(=O)c2c(ncn2Cc2nnc(SCC(=O)Nc3ccccc3)n2-c2ccccc2)n(C)c1=O | MTT | – | 143 µM
COC1=C2C[C@@H](C)C[C@H](OC)[C@H](O)[C@@H](C)/C=C(\C)[C@H](OC(N)=O)[C@@H](OC)/C=C\C=C(/C)C(=O)NC(=CC1=O)C2=O | SRB | 72 h | 0.3 µM
COc1ccccc1/C=C/CNCC(O)COc1cccc2[nH]c3ccccc3c12 (stereo not drawn) | CCK-8 | 72 h | 7.9 µM
C=C(Cl)C(=O)Nc1cc(Nc2nc(N3CCOCC3)c3sccc3n2)c(OC)cc1N(C)CCN(C)C | MTT | – | 0.107 µM

SMILES | assay | conditions | IC50
CC1=C(O)C(=O)C=C2C1=CC=C1[C@@]2(C)CC[C@@]2(C)[C@@H]3C[C@](C)(C(=O)OCCCN4C(=O)C5C=CC=CC5C4=O)CC[C@]3(C)CC[C@]12C (stereo partly drawn) | MTT | 48 h | 3.65 µM
c1ccc2cc(-c3nnc(NC4CCCCC4)[nH]3)ccc2c1 | – | 48 h | 1.22 µM
COc1ccccc1CNCC(O)COc1cccc2[nH]c3ccccc3c12 (stereo not drawn) | CCK-8 | 72 h | 13.9 µM
CCC(=O)Nc1cc(Nc2nc(N3CCc4sccc4C3)c3cccnc3n2)c(OC)cc1N1CCSCC1 | MTT | – | 7.91 µM
COc1ccc(NC(=O)Nc2ccc(OCc3nccc(OCC(F)(F)F)c3C)cc2)cc1 | MTT | 72 h | 12.5 µM
C=CC(=O)Nc1cccc(Nc2nc(Nc3ccc(OCCOC)cc3)ncc2F)c1 | – | – | 4.96 µM
COc1ccc(NC(=O)Nc2ccc(OCc3nccc(OC)c3OC)cc2)cc1 | MTT | 72 h | 16.7 µM
O=C(NC(=S)Nc1ccccc1)c1ccc2ccccc2c1 | – | 48 h | 6.86 µM
O=[N+]([O-])c1ccc(-c2csc(Nc3ccc4c(O)ncnc4c3)n2)cc1 | MTT | – | 17.9 µM
CCN(CC)CCn1cccc1/C=N/NC(=O)Nc1cc2c(Nc3ccc(F)c(Cl)c3)ncnc2cc1OC | MTT | 72 h | 0.43 µM
C=CC(=O)Nc1cccc(Oc2nc(Nc3ccc(N4CCN(C)CC4)cc3)nc3ccsc23)c1 | MTT | – | 4.22 µM
CCN(CC)CCn1cccc1/C=N/NC(=O)Nc1cc2c(Nc3ccc(F)c(Cl)c3)ncnc2cc1O[C@H]1CCOC1 | MTT | 72 h | 1.59 µM
O=C(Nc1nnc(-c2cc3ccccc3[nH]2)s1)c1cc2c([nH]c3ccccc32)c(-c2ccc(F)cc2)n1 | MTT | 72 h | 3.64 µM
COC(C)(C)CCC[C@](C)(O)[C@H]1CC[C@]2(C)[C@@H]1[C@H](O)C[C@@H]1[C@@]3(C)CC[C@H](O)C(C)(C)[C@@H]3CC[C@]12C | MTT | 72 h | 4.88 µM
CN1CCN(C/C=N/NC(=O)Nc2cc3c(Nc4ccc(F)c(Cl)c4)ncnc3cc2O[C@H]2CCOC2)CC1 | MTT | 72 h | 4.34 µM
C[C@H]1Oc2cc(cnc2N)-c2c(nn(C)c2C#N)CN(C)C(=O)c2ccc(F)cc21 | – | – | > 8.4 µM
O=C(NCCc1ccccc1)NNC(=O)c1ccc(Nc2nccc(-c3cccnc3)n2)cc1 | MTT | – | 23.7 µM
C=CC(=O)Nc1cc(Nc2nc(N3CCc4sccc4C3)c3cccnc3n2)c(OC)cc1N1CCOCC1 | MTT | – | > 50 µM
CN(C)C/C=N/NC(=O)Nc1cc2c(Nc3ccc(F)c(Cl)c3)ncnc2cc1O[C@H]1CCOC1 | MTT | 72 h | 5.38 µM

SMILES | assay | conditions | IC50
COc1cc([C@@H]2c3cc4c(cc3[C@@H](O[C@@H]3O[C@@H]5CO[C@@H](C)O[C@H]5[C@H](O)[C@H]3O)[C@H]3COC(=O)[C@H]23)OCO4)cc(OC)c1O | fluorescence | 48 h | 4.1 µM
CCN(CC)CCNC(=O)c1c(C)[nH]c(/C=C2\C(=O)Nc3ccc(F)cc32)c1C | – | 72 h | 4.56 µM
Cc1cc(C)cc(NC(=O)NNC(=O)c2ccc(Nc3nccc(-c4ccccn4)n3)cc2)c1 | MTT | 24 h | > 40 µM
O=C1Nc2ccc(F)cc2/C1=N/NC(=O)c1cc2ccccc2[nH]1 | – | – | > 30 µM
COc1ccccc1CCCNCC(O)COc1cccc2[nH]c3ccccc3c12 (stereo not drawn) | CCK-8 | 72 h | 11.8 µM
CCn1c(-c2nnc(NC(=O)c3cc4c([nH]c5ccccc54)c(-c4ccc(OC)cc4)n3)s2)cc2ccccc21 | MTT | 72 h | 14.2 µM
COc1cc(N(C)CCN(C)C)c(NC(=O)/C=C/C(C)C)cc1Nc1nc(N2CCc3sccc3C2)c2sccc2n1 | MTT | – | > 50 µM
COc1ccccc1/C=C/CNCC(O)COc1cccc2ncccc12 (stereo not drawn) | CCK-8 | 72 h | 28.1 µM
COc1cc2ncnc(Nc3ccc(F)c(Cl)c3)c2cc1NC(=O)N/N=C/c1cccn1CCN1CCOCC1 | MTT | 72 h | 0.58 µM
CC1=C(O)C(=O)C=C2C1=CC=C1[C@@]2(C)CC[C@@]2(C)[C@@H]3C[C@](C)(C(=O)OCCO)CC[C@]3(C)CC[C@]12C | MTT | 48 h | 3.19 µM
COCCCOc1ccnc(COc2ccc(NC(=O)Nc3ccc(Cl)cc3)cc2)c1C | MTT | 72 h | 10.2 µM
C=C(Cl)C(=O)Nc1cc(Nc2nc(Nc3cnn(C)c3)c3sccc3n2)c(OC)cc1N(C)CCN(C)C | MTT | – | 0.441 µM
COc1ccc(C(=O)O[C@@H]2CN3Cc4c(cc5c(c4OC)OCO5)[C@@]24C=C[C@H](OC)C[C@@H]34)cc1 | WST-1 | – | > 10 µM
COc1c(C)cnc(COc2ccc(NC(=O)Nc3cc(F)cc(F)c3)cc2)c1C | MTT | 72 h | 10.2 µM
CCC(=O)Nc1cc(Nc2nc(Nc3cnn(C)c3)c3sccc3n2)c(OC)cc1N(C)CCN(C)C | MTT | – | 7.06 µM
COc1cc2ncnc(Nc3ccc(F)c(Cl)c3)c2cc1NC(=O)N/N=C/c1cccn1CCCN1CCCC1 | MTT | 72 h | 2.45 µM
Cc1cc(=O)[nH]n1C(=O)c1ccc(-n2c(C)ccc2C)cc1 | MTT | 72 h | 208 µM
Cc1ccc(-c2nn(-c3ccc(S(C)(=O)=O)cc3)cc2/C=N\N=c2/[nH]c(-c3ccc([N+](=O)[O-])cc3)cs2)cc1 | MTT | 48 h | 57.6 µM
CC(=O)OCCOC(=O)[C@]1(C)CC[C@]2(C)CC[C@]3(C)C4=CC=C5C(=CC(=O)C(O)=C5C)[C@]4(C)CC[C@@]3(C)[C@@H]2C1 | MTT | 48 h | 3.19 µM
